This passage reports zone of inhibition, MIC and MBC results from ChEMBL document CHEMBL2331322, “Synthesis and antimicrobial activity of some new benzo and naphthonitrile derivatives” (2013).

One may read the MIC as the lowest concentration that inhibits growth of the organism. Lower therefore signals inhibition by little substance. In general, MBC refers to the smallest concentration meeting the test's criterion for killing.

What all share (type): functional
Experiment [1] has as its system Fusarium oxysporum. Kind of experiment: Antimicrobial activity against Fusarium oxysporum at 1 mg/mL after 48 hrs by agar disc diffusion method. The following applies: read-out: DIZ. The method, boiled down:
(§1)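 Sterile 5 mm filter paper disks were impregnated with test solution in DMF (1 mg/mL) and placed on agar plates seeded with the test organism, in triplicate. Bacteria were incubated at 37 °C for 24 h and fungi for […] (so in the source). The read-out was the average inhibition zone diameter around the disks, in mm.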
(In general: In agar diffusion tests the substance spreads into inoculated agar from a disc or well.)

Experiment [2] deals with Escherichia coli. Put plainly: Antimicrobial activity against Escherichia coli at 1 mg/mL after 24 hrs by agar disc diffusion method. As to conditions: read-out: DIZ. The method, boiled down:
as §1

In experiment [3] the test system is Pseudomonas aeruginosa. Put plainly: Antimicrobial activity against Pseudomonas aeruginosa after 24 hrs by microdilution susceptibility test. The method, boiled down:
(§2)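 MIC was determined by broth microdilution, using Müller–Hinton broth for bacteria and Sabouraud liquid medium for fungi. Stocks were made in DMF and serially diluted twofold. Wells were inoculated at 10⁶ CFU/mL and plates incubated at 36 °C for 24–48 h, with controls included. Only compounds giving agar-diffusion zones >14 mm were tested.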

For experiment [4], the system named is Escherichia coli. Put plainly: Antimicrobial activity against Escherichia coli after 24 hrs by microdilution susceptibility test. The method, boiled down:
as §2
A general note: Broth dilution looks for growth in wells or tubes with falling amounts of substance.

Experiment [5] concerns Pseudomonas aeruginosa. Kind of experiment: Antimicrobial activity against Pseudomonas aeruginosa at 1 mg/mL after 24 hrs by agar disc diffusion method. The following applies: read-out: DIZ. A digest of the protocol:
as §1

Experiment [6] deals with Bacillus subtilis. Put plainly: Antimicrobial activity against Bacillus subtilis at 1 mg/mL after 24 hrs by agar disc diffusion method. As to conditions: read-out: DIZ. A digest of the protocol: as §1
Experiment [7] concerns Botrytis fabae. Put plainly: Antimicrobial activity against Botrytis fabae at 1 mg/mL […] by agar disc diffusion method. As to conditions: read-out: DIZ.
Experiment [8] concerns Botrytis fabae. Put plainly: Antimicrobial activity against Botrytis fabae after 48 hrs by microdilution susceptibility test. The method, boiled down:
as §2

Experiment [9] has as its system Bacillus thuringiensis. Kind of experiment: Antimicrobial activity against Bacillus thuringiensis at 1 mg/mL after 24 hrs by agar disc diffusion method. As to conditions: read-out: DIZ. The method, boiled down: as §1
The test system of experiment [10] is Bacillus subtilis. Put plainly: Antimicrobial activity against Bacillus subtilis after 24 hrs by microdilution susceptibility test. The method, boiled down: as §2
Experiment [11] has as its system Bacillus thuringiensis. Kind of experiment: Antimicrobial activity against Bacillus thuringiensis after 24 hrs by microdilution susceptibility test. The method, boiled down:
as §2

The subject of experiment [12] is Fusarium oxysporum. Put plainly: Antimicrobial activity against Fusarium oxysporum after 48 hrs by microdilution susceptibility test. A digest of the protocol:
as §2

Converted amounts (≈) assume the structure as drawn.

As to `N#CC1c2ccccc2C(=N)C(C#N)(C#N)C1c1ccc(Cl)cc1` (configuration not stated), the zone of inhibition at 1000 µg/mL with Fusarium oxysporum [1] amounted to 20 mm; in the experiment with Escherichia coli [2], 33 mm; in the experiment with Pseudomonas aeruginosa [5], 31 mm; in the experiment with Bacillus subtilis [6], 20 mm; in the experiment on Botrytis fabae [7], 26 mm; in the experiment with Bacillus thuringiensis [9] it was 33 mm. Also, the MIC against Pseudomonas aeruginosa [3] came to 100 µg/mL (≈ 302 µM); with Escherichia coli [4], 100 µg/mL (≈ 302 µM); against Botrytis fabae [8], 50 µg/mL (≈ 151 µM); against Bacillus subtilis [10], 50 µg/mL (≈ 151 µM); with Bacillus thuringiensis [11] it was 50 µg/mL (≈ 151 µM); against Fusarium oxysporum [12], 50 µg/mL (≈ 151 µM). Moreover, the MBC in the experiment on Escherichia coli [4] and against Bacillus subtilis [10] was 200 µg/mL (≈ 605 µM) each time.
Turning to `COc1cc(/C=C(\C#N)c2ccccc2C#N)cc(OC)c1OC`, the zone of inhibition at 1000 µg/mL was 19 mm with Fusarium oxysporum [1]; 16 mm in the experiment with Escherichia coli [2]; 18 mm in the experiment with Pseudomonas aeruginosa [5]; 20 mm with Bacillus subtilis [6]; 20 mm in the experiment on Botrytis fabae [7]; 15 mm in the experiment with Bacillus thuringiensis [9]. In addition, the minimal inhibitory concentration (MIC) against Pseudomonas aeruginosa [3], against Escherichia coli [4], with Botrytis fabae [8], against Bacillus subtilis [10], against Bacillus thuringiensis [11] and in the experiment on Fusarium oxysporum [12] was 100 µg/mL (≈ 312 µM) each time. Besides, the MBC with Escherichia coli [4] and against Bacillus subtilis [10] was 200 µg/mL (≈ 624 µM) throughout.
Consider `N=c1[nH]c2nn(-c3ccc(Cl)cc3)nc2c2ccccc12`, for which the zone of inhibition at 1000 µg/mL came out at 15 mm in the experiment with Fusarium oxysporum [1]; 15 mm with Escherichia coli [2]; 19 mm with Pseudomonas aeruginosa [5]; 32 mm with Bacillus subtilis [6]; 15 mm in the experiment with Botrytis fabae [7]; 38 mm in the experiment with Bacillus thuringiensis [9]. Moreover, the MIC against Pseudomonas aeruginosa [3] worked out at 50 µg/mL (≈ 169 µM); against Escherichia coli [4], 50 µg/mL (≈ 169 µM); against Botrytis fabae [8], 50 µg/mL (≈ 169 µM); in the experiment on Bacillus subtilis [10], 25 µg/mL (≈ 84.5 µM); in the experiment with Bacillus thuringiensis [11] it was 25 µg/mL (≈ 84.5 µM); in the experiment on Fusarium oxysporum [12], 25 µg/mL (≈ 84.5 µM). In addition, the MBC against Escherichia coli [4] and against Bacillus subtilis [10] was 200 µg/mL (≈ 676 µM) each time.
As for `CC(=O)OCC1=C(C(=O)O)N2C(=O)[C@@H](NC(=O)Cc3cccs3)[C@H]2SC1` [CEPHALOTHIN], the zone of inhibition at 1000 µg/mL in the experiment with Escherichia coli [2] turned out to be 38 mm; with Pseudomonas aeruginosa [5] it was 37 mm; in the experiment on Bacillus subtilis [6] it was 36 mm; in the experiment with Bacillus thuringiensis [9] it was 37 mm. Besides, the MIC in the experiment on Pseudomonas aeruginosa [3], in the experiment on Escherichia coli [4], with Bacillus subtilis [10] and in the experiment with Bacillus thuringiensis [11] was 6.25 µg/mL (≈ 15.8 µM) in each case.
As to `COc1ccc(/N=N/C(C(N)=O)c2ccccc2C#N)cc1` (configuration not stated), the zone of inhibition at 1000 µg/mL in the experiment on Fusarium oxysporum [1] was determined as 16 mm; in the experiment on Escherichia coli [2], 30 mm; in the experiment on Pseudomonas aeruginosa [5], 32 mm; in the experiment with Bacillus subtilis [6], 32 mm; with Botrytis fabae [7] it was 26 mm; with Bacillus thuringiensis [9] it was 19 mm. In addition, the MIC against Pseudomonas aeruginosa [3] turned out to be 25 µg/mL (≈ 84.9 µM); against Escherichia coli [4] it was 12.5 µg/mL (≈ 42.5 µM); against Botrytis fabae [8] it was 50 µg/mL (≈ 170 µM); in the experiment with Bacillus subtilis [10] it was 25 µg/mL (≈ 84.9 µM); against Bacillus thuringiensis [11] it was 12.5 µg/mL (≈ 42.5 µM); with Fusarium oxysporum [12], 25 µg/mL (≈ 84.9 µM). The MBC against Escherichia coli [4] and with Bacillus subtilis [10] was 100 µg/mL (≈ 340 µM) throughout.
Regarding `COc1ccc(/C=C(\C#N)c2ccccc2C#N)cc1`, the zone of inhibition at 1000 µg/mL in the experiment on Fusarium oxysporum [1] came to 20 mm; in the experiment on Escherichia coli [2] it was 19 mm; with Pseudomonas aeruginosa [5] it was 26 mm; in the experiment with Bacillus subtilis [6], 26 mm; in the experiment on Botrytis fabae [7] it was 25 mm; with Bacillus thuringiensis [9], 18 mm. Besides, the MIC against Pseudomonas aeruginosa [3] stood at 100 µg/mL (≈ 384 µM); in the experiment on Escherichia coli [4], 100 µg/mL (≈ 384 µM); against Botrytis fabae [8] it was 100 µg/mL (≈ 384 µM); with Bacillus subtilis [10] it was 100 µg/mL (≈ 384 µM); in the experiment with Bacillus thuringiensis [11] it was 100 µg/mL (≈ 384 µM); in the experiment with Fusarium oxysporum [12] it was 50 µg/mL (≈ 192 µM). In addition, the MBC against Escherichia coli [4] stood at 200 µg/mL (≈ 768 µM); with Bacillus subtilis [10], 100 µg/mL (≈ 384 µM).
Consider `N=c1[nH]c2nn(-c3ccc([N+](=O)[O-])cc3)nc2c2ccccc12`, for which the zone of inhibition at 1000 µg/mL in the experiment with Fusarium oxysporum [1] worked out at 15 mm; in the experiment with Escherichia coli [2] it was 26 mm; with Pseudomonas aeruginosa [5], 15 mm; in the experiment on Bacillus subtilis [6], 38 mm; in the experiment on Botrytis fabae [7], 16 mm; with Bacillus thuringiensis [9], 38 mm. In addition, the minimum inhibitory concentration (MIC) was 50 µg/mL (≈ 163 µM) in the experiment with Pseudomonas aeruginosa [3]; 25 µg/mL (≈ 81.6 µM) with Escherichia coli [4]; 25 µg/mL (≈ 81.6 µM) against Botrytis fabae [8]; 50 µg/mL (≈ 163 µM) in the experiment on Bacillus subtilis [10]; 50 µg/mL (≈ 163 µM) against Bacillus thuringiensis [11]; 25 µg/mL (≈ 81.6 µM) with Fusarium oxysporum [12]. Also, the minimum bactericidal concentration (MBC) in the experiment with Escherichia coli [4] and against Bacillus subtilis [10] was 200 µg/mL (≈ 653 µM) each time.
